# Source: PubChem BioAssay AID624025 (Broad Institute, 2012)
# Values joined by “and” are separate entries in the source; they are usually repeats but may differ in a detail not shown here. Equal entries are not always repeated. Active and inactive are the calls of the source.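 How the source made its calls: active means compounds whose fitted half-maximal growth inhibition dose lies at or below twice the top tested dose; inconclusive means flat curve with 30 to 70% growth loss, or bad fit; inactive means the rest.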
# Test system: not listed separately
# Test: S. cerevisiae growth inhibition in glucose medium, dose response, OD600, powder samples, set 4 (AID 624025)
# Conditions: S. cerevisiae growth in glucose, OD600, 48 h; at 3 µM (top of the series)
# Summary of the method: (§1)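 Incubation: 48 h static incubation at 30 °C, humidified. Material: Saccharomyces cerevisiae yeast cells, growth in glucose medium. Signal: optical density at 600 nm. Doses: pin-transferred compounds.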
row,Structure (SMILES),"activity change, negative = inhibition"
1,CCOC(=O)N1C(=O)C2(CCCCC2)N(c2ccc(C#N)cc2)C1=S,-20.2% (inactive)
2,CCOC(=O)N1C(=O)C2(CCCCC2)N(c2ccc(C)cc2)C1=S,-14.8% (inactive) and -15% (inactive)
3,C/C=C/[C@@H]1[C@H]2C[C@@H](C)CC[C@@H]2C(C)=C[C@H]1C(=O)c1c(O)c(-c2ccc(O)cc2)c[nH]c1=O,-15.3% (inactive)
4,CCOC(=O)N1C(=O)C2(CCCCC2)N(c2ccccc2)C1=S,-5.67% (inactive)
5,CCOC(=O)N1C(=O)C2(CCCCC2)N(c2ccc(F)cc2)C1=S,-7.11% (inactive)
6,CCOC(=O)N1C(=O)C2(CCCCC2)N(c2ccc(Cl)cc2)C1=S,0.052% (inactive)
7,CCOC(=O)N1C(=O)C2(CCCCC2)N(c2cccc(C)c2)C1=S,-12.2% (inactive)

# Test system: S. cerevisiae growth in glucose, OD600, 48 h
# Test: as above
# Conditions: not given
# Summary of the method: as §1
row,Structure (SMILES),AC50 [nM]
1,CC1/C=C/C=C\C=C\C=C\C=C\C=C\C=C\C(O[C@H]2OC(C)C(O)C(N)C2O)CC2OC(O)(CC(O)CC(O)C(O)CCC(O)CC(O)CC(=O)OC(C)C(C)C1O)CC(O)C2C(=O)O (stereo partly drawn),527
